Source: ChEMBL document CHEMBL1212759, “Antifungal activity of colistin against mucorales species in vitro and in a murine model of Rhizopus oryzae pulmonary infection” (Antimicrob Agents Chemother, 2010)
Activity calls are given as the source filed them. No cut-off for these calls is given here.

Columns and labels:
Type in all cases: functional, organism-based
Rhizopus arrhizus [1] = assay: Fungicidal activity against Rhizopus oryzae 5799 at 2 ug/ml after 6 hrs by DiBAC staining
How it was run: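 Spores were grown to mycelia in RPMI 1640 plus 0.15% Junlon, shaken 18 h at 37°C. Mycelia were pelleted and exposed 6 h at 37°C with shaking to colistin (two levels), amphotericin B 2 μg/ml, or drug-free medium. They were washed in MOPS pH 7, stained with DiBAC 2 μg/ml for 1 h in the dark at ambient temperature, and imaged by fluorescence microscopy with an FITC filter.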

Rhizopus arrhizus [2] = assay: Antimicrobial activity against Rhizopus oryzae infected in BALB/c mouse pulmonary mucormycosis model assessed as effect on fungus-induced mortality rate at 80 mg/kg/day, ip after 10 days
How it was run: (§1)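 Female BALB/c mice (18–22 g) were immunosuppressed with cyclophosphamide 75 mg/kg i.p. and cortisone acetate 300 mg/kg s.c., then infected intranasally with ~3,500 R. oryzae spores. Colistimethate 40 mg/kg i.p. was given every 12 h for 5 days, starting 3 h post-infection; controls got saline. Groups of 10, run three times. Mortality was followed twice daily for 10 days; lung fungal burden by qPCR of rRNA gene, duplicate.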

Rhizopus arrhizus [3] = assay: Antimicrobial activity against Rhizopus oryzae infected in BALB/c mouse pulmonary mucormycosis model assessed as increase in survival rate at 5 mg/kg/day, itn after 10 days
How it was run: (§2)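 Female BALB/c mice were immunosuppressed with cyclophosphamide and cortisone acetate and infected intranasally with ~3,500 R. oryzae spores. As prophylaxis, intranasal colistimethate 2.5 mg/kg was given every 12 h for 5 days, starting 1 day before infection; on infection day it was given 3 h after spores. Groups of 10, run three times. Survival was followed over 10 days; lung burden by rRNA-gene qPCR.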

Rhizopus arrhizus [4] = assay: Antifungal activity against Rhizopus oryzae infected in BALB/c mouse pulmonary mucormycosis model assessed as decrease in fungal burden at 80 mg/kg/day, ip by RT-qPCR analysis; how it was run: as §1
Rhizopus arrhizus [5] = assay: Antifungal activity against Rhizopus oryzae infected in BALB/c mouse pulmonary mucormycosis model assessed as decrease in fungal burden at 5 mg/kg/day, itn by RT-qPCR analysis; how it was run: as §2

Compound | Activity (Rhizopus arrhizus [1]) | Activity (Rhizopus arrhizus [2]) | survival (Rhizopus arrhizus [3]) [%] | inhibition (Rhizopus arrhizus [4]) | inhibition (Rhizopus arrhizus [5])
C[C@@H]1[C@H](O)[C@@H](C)/C=C/C=C/C=C/C=C/C=C/C=C/C=C/[C@H](O[C@@H]2O[C@H](C)[C@@H](O)[C@H](N)[C@@H]2O)C[C@@H]2O[C@](O)(C[C@@H](O)C[C@@H](O)[C@H](O)CC[C@@H](O)C[C@@H](O)CC(=O)O[C@H]1C)C[C@H](O)[C@H]2C(=O)O | Active | – | – | – | –
COLISTIMETHATE | – | inactive | 61 | inactive | Active
